Legend:
[1] = Stability in rat plasma assessed as compound remaining at 50 uM at 37 degC after 60 mins by LC-MS/MS method; assay type: ADME, cell-free; details: read-out: Stability
Procedure, shortened: (§1)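 Prodrugs were incubated in rat or human plasma for 60 min. Disappearance of prodrug and concomitant appearance of ertapenem were followed by LC-MS/MS, and in selected cases monoesters from partial hydrolysis were also monitored. Ertapenem itself was incubated the same way as a control.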

[2] = Stability in human plasma assessed as compound remaining at 50 uM at 37 degC after 60 mins by LC-MS/MS method; assay type: ADME, cell-free; details: read-out: Stability; procedure, shortened: as §1
[3] = Stability in pH 2.0 simulated gastric fluid assessed as compound degradation to beta-lactam ring open products at 1 uM after 60 mins by LC-MS/MS method; assay type: ADME; details: read-out: Drug degradation
Procedure, shortened: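 Incubation was in simulated gastric fluid (SGF, pH 2.0) for 60 min, with loss to the β-lactam ring-opened product measured by LC-MS/MS.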

[4] = Stability in pH 6.5 simulated gastrointestinal fluid assessed as compound remaining at 50 uM after 3 hrs by LC-MS/MS method; assay type: ADME; details: read-out: Stability
Procedure, shortened: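 Compounds at 50 μM were incubated in fasted-state simulated intestinal fluid (FaSSIF, pH 6.5) for over 3 h. Percent remaining was determined by LC-MS/MS.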

[5] = Stability in pH 7.4 phosphate buffer assessed as compound remaining at 50 uM after 3 hrs by LC-MS/MS method; assay type: physicochemical; details: read-out: Stability
[6] = system: Canis familiaris; test: AUC (0 to 8 hrs) in fasted Beagle dog at 10 mg/kg dosed through intraduodenal route by LC-MS/MS method; assay type: ADME, organism-based, Canis lupus familiaris, Plasma; set-up: time < 8 hr, dose 10 mg/kg, route intraduodenal; details: in vivo, other, 8 h
Procedure, shortened: (§2)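 Prodrugs were given intraduodenally to bypass stomach acid. Plasma was sampled at intervals over 8 h, and parent prodrug, the two monoester metabolites and ertapenem were quantified by LC-MS/MS. The lower limit of quantitation was 5 nM. AUC(0–8) was used, and it differed from AUC(0–∞) by ±20%. Vehicles were 30% Captisol or 0.5% methylcellulose, as solution or suspension depending on compound.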

[7] = system: Canis familiaris; test: AUC (0 to 8 hrs) in fasted Beagle dog assessed as ertapenem level at 10 mg/kg dosed through intraduodenal route by LC-MS/MS method; assay type: ADME, organism-based, Canis lupus familiaris, Plasma; set-up: time < 8 hr, dose 10 mg/kg, route intraduodenal; details: in vivo, other; procedure, shortened: as §2
[8] = system: Canis familiaris; test: Oral bioavailability in fasted Beagle dog assessed as ertapenem level at 10 mg/kg dosed through intraduodenal route by LC-MS/MS method; assay type: ADME, organism-based, Canis lupus familiaris; details: in vivo
Procedure, shortened: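 After intraduodenal dosing, plasma over 8 h was analysed by LC-MS/MS. Bioavailability was calculated as dose-normalized AUC of ertapenem formed from the prodrug divided by dose-normalized AUC of ertapenem dosed iv. Vehicle was 30% Captisol or 0.5% methylcellulose.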

[9] = system: Canis familiaris; test: Oral bioavailability in fasted Beagle dog assessed as assessed as ertapenem and monoetser metabolites level at 10 mg/kg dosed through intraduodenal route by LC-MS/MS method; assay type: ADME, organism-based, Canis lupus familiaris; details: in vivo
Procedure, shortened: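 Total absorption followed intraduodenal dosing with LC-MS/MS of plasma over 8 h. It was calculated as the combined dose-normalized AUC of circulating parent prodrug, ertapenem and two monoesters, divided by dose-normalized AUC of ertapenem given iv. Vehicle was 30% Captisol or 0.5% methylcellulose.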

remaining at 1 h, 50 µM [1] [%] | remaining at 1 h, 50 µM [2] [%] | degraded at 1 h, 1 µM [3] [%] | remaining at 3 h, 50 µM [4] [%] | remaining at 3 h, 50 µM [5] [%] | AUC [6] [µM·h] | AUC [7] [µM·h] | F [8] [%] | F [9] [%] | AUC ([6]; BLD = below limit of detection) | Compound
0 | 4 | > 25 | > 95 | > 95 | – | – | – | – | – | C[C@@H](O)[C@H]1C(=O)N2C3=C(S[C@@H]4CN[C@@H](C4)C(=O)Nc4cccc(c4)C(=O)OCCCCOC3=O)[C@H](C)[C@H]12
– | 34 | > 25 | > 95 | > 95 | 0.1 | 0.4 | 0.5 | 0.7 | – | C[C@@H](O)[C@H]1C(=O)N2C3=C(S[C@@H]4CN[C@@H](C4)C(=O)Nc4cccc(c4)C(=O)OCCCOC3=O)[C@H](C)[C@H]12
0 | 82 | > 25 | > 95 | > 95 | – | – | – | – | – | CCC(CC)C(=O)OCOC(=O)C1=C(S[C@@H]2CN[C@H](C(=O)Nc3cccc(C(=O)O)c3)C2)[C@H](C)[C@@H]2[C@@H]([C@@H](C)O)C(=O)N12
0 | 45 | > 25 | > 95 | > 95 | – | – | – | – | – | C[C@@H](O)[C@H]1C(=O)N2C(C(=O)OCOC(=O)C(C)(C)C)=C(S[C@@H]3CN[C@H](C(=O)Nc4cccc(C(=O)O)c4)C3)[C@H](C)[C@H]12
0 | 21 | > 25 | > 95 | > 95 | – | – | – | – | – | C[C@@H](O)[C@H]1C(=O)N2C3=C(S[C@@H]4CN[C@@H](C4)C(=O)Nc4cccc(c4)C(=O)OC/C=C\COC3=O)[C@H](C)[C@H]12
89 | 89 | > 25 | > 95 | > 95 | – | – | – | – | – | CCCCCCCCCCCCCCCCOC(=O)C1=C(S[C@@H]2CN[C@H](C(=O)Nc3cccc(C(=O)OCCCCCCCCCCCCCCCC)c3)C2)[C@H](C)[C@@H]2[C@@H]([C@@H](C)O)C(=O)N12
10 | 60 | > 25 | > 95 | > 95 | – | – | – | – | – | C[C@@H](O)[C@H]1C(=O)N2C(C(=O)OCOC(=O)C3CCCCC3)=C(S[C@@H]3CN[C@H](C(=O)Nc4cccc(C(=O)OCOC(=O)C5CCCCC5)c4)C3)[C@H](C)[C@H]12
2 | 46 | > 25 | > 95 | > 95 | – | – | – | – | – | CC(OC(=O)C1=C(S[C@@H]2CN[C@H](C(=O)Nc3cccc(C(=O)OC(C)OC(=O)C(C)(C)C)c3)C2)[C@H](C)[C@@H]2[C@@H]([C@@H](C)O)C(=O)N12)OC(=O)C(C)(C)C (some centres not stated)
0 | 1 | > 25 | > 95 | > 95 | – | – | – | – | – | CCOC(=O)OCOC(=O)C1=C(S[C@@H]2CN[C@H](C(=O)Nc3cccc(C(=O)OCOC(=O)OCC)c3)C2)[C@H](C)[C@@H]2[C@@H]([C@@H](C)O)C(=O)N12
0 | 40 | > 25 | > 95 | > 95 | – | – | – | – | – | C[C@@H](O)[C@H]1C(=O)N2C(C(=O)OCOC(=O)OC(C)(C)C)=C(S[C@@H]3CN[C@H](C(=O)Nc4cccc(C(=O)O)c4)C3)[C@H](C)[C@H]12
0 | 19 | > 25 | > 95 | > 95 | – | – | – | – | – | CCOC(=O)C1=C(S[C@H]2C[C@@H](C(=O)Nc3cccc(C(=O)OCC)c3)N(Cc3oc(=O)oc3C)C2)[C@H](C)[C@@H]2[C@@H]([C@@H](C)O)C(=O)N12
0 | 62 | > 25 | > 95 | > 95 | – | – | – | – | – | CC(C)OC(=O)OCOC(=O)C1=C(S[C@@H]2CN[C@H](C(=O)Nc3cccc(C(=O)O)c3)C2)[C@H](C)[C@@H]2[C@@H]([C@@H](C)O)C(=O)N12
0 | 0 | > 25 | > 95 | > 95 | – | – | – | – | – | CC(=O)OCOC(=O)C1=C(S[C@@H]2CN[C@H](C(=O)Nc3cccc(C(=O)OCOC(C)=O)c3)C2)[C@H](C)[C@@H]2[C@@H]([C@@H](C)O)C(=O)N12
3 | 28 | > 25 | > 95 | > 95 | – | – | – | – | – | CC(C)OC(=O)OCOC(=O)C1=C(S[C@@H]2CN[C@H](C(=O)Nc3cccc(C(=O)OCOC(=O)OC(C)C)c3)C2)[C@H](C)[C@@H]2[C@@H]([C@@H](C)O)C(=O)N12
0 | 60 | > 25 | > 95 | > 95 | – | – | – | – | – | C[C@@H](O)[C@H]1C(=O)N2C3=C(S[C@@H]4CN[C@@H](C4)C(=O)Nc4cccc(c4)C(=O)OCOCOC3=O)[C@H](C)[C@H]12
10 | 96 | > 25 | > 95 | > 95 | – | – | – | – | – | C[C@@H](O)[C@H]1C(=O)N2C(C(=O)OCOC(=O)OC3CCCCC3)=C(S[C@@H]3CN[C@H](C(=O)Nc4cccc(C(=O)OCOC(=O)OC5CCCCC5)c4)C3)[C@H](C)[C@H]12
3 | 83 | > 25 | > 95 | > 95 | – | – | – | – | – | CCC(CC)C(=O)OCOC(=O)C1=C(S[C@@H]2CN[C@H](C(=O)Nc3cccc(C(=O)OCOC(=O)C(CC)CC)c3)C2)[C@H](C)[C@@H]2[C@@H]([C@@H](C)O)C(=O)N12
0 | 46 | > 25 | > 95 | > 95 | – | – | – | – | – | C[C@@H](O)[C@H]1C(=O)N2C(C(=O)OCOC(=O)OC3CCCCC3)=C(S[C@@H]3CN[C@H](C(=O)Nc4cccc(C(=O)O)c4)C3)[C@H](C)[C@H]12
0 | 26 | > 25 | > 95 | > 95 | – | – | – | – | – | CC(C)C(=O)OCOC(=O)c1cccc(NC(=O)[C@@H]2C[C@H](SC3=C(C(=O)O)N4C(=O)[C@H]([C@@H](C)O)[C@H]4[C@H]3C)CN2)c1
0 | 53 | > 25 | > 95 | > 95 | – | – | – | – | – | C[C@@H](O)[C@H]1C(=O)N2C(C(=O)O)=C(S[C@@H]3CN[C@H](C(=O)Nc4cccc(C(=O)OCOC(=O)C(C)(C)C)c4)C3)[C@H](C)[C@H]12
0 | 17 | > 25 | > 95 | > 95 | – | – | – | – | – | Cc1oc(=O)oc1COC(=O)N1C[C@@H]2C[C@H]1C(=O)Nc1cccc(c1)C(=O)OC/C=C/COC(=O)C1=C(S2)[C@H](C)[C@@H]2[C@@H]([C@@H](C)O)C(=O)N12
0 | 0 | > 25 | > 95 | > 95 | – | 0.7 | 1 | 1 | BLD | C[C@@H](O)[C@H]1C(=O)N2C3=C(S[C@@H]4CN[C@@H](C4)C(=O)Nc4cccc(c4)C(=O)OCc4oc(=O)oc4COC3=O)[C@H](C)[C@H]12
8 | 67 | > 25 | > 95 | > 95 | – | – | – | – | – | C[C@@H](O)[C@H]1C(=O)N2C(C(=O)OCOC(=O)OC(C)(C)C)=C(S[C@@H]3CN[C@H](C(=O)Nc4cccc(C(=O)OCOC(=O)OC(C)(C)C)c4)C3)[C@H](C)[C@H]12

From ChEMBL document CHEMBL3351346, “Design, synthesis, structure-function relationship, bioconversion, and pharmacokinetic evaluation of ertapenem prodrugs” (J Med Chem, 2014)
